Data: ChEMBL document CHEMBL1133087, “Radioiodinated N-(2-diethylaminoethyl)benzamide derivatives with high melanoma uptake: structure-affinity relationships, metabolic fate, and intracellular localization” (J Med Chem, 2000)

What was measured:
Mus musculus [1] = assay: Biodistribution was studied by injecting intravenously into C57B1/6 mice bearing subcutaneously transplanted B16 melanoma after 1 hr.; assay type: ADME, organism-based; conditions: in vivo, iv
Mus musculus [2] = assay: Amount of urinary radioactivity collected within 4 hr after iv injection into C57B1/6 mice was analyzed by RP-HPLC.; assay type: ADME, organism-based, Urine; conditions: in vivo
[3] = The lipophilicity was measured in an octanol/water system at pH 7.4.; assay type: physicochemical
Procedure, shortened: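 HPLC-purified no-carrier-added radioiodinated benzamide was added to 0.067 M phosphate buffer at pH 7.4 with an equal volume of 1-octanol. The mixture was vortexed to equilibrium, centrifuged and the phases separated. Each phase was γ-counted, with log P = log(cpm octanol/cpm buffer).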

Mus musculus [4] = assay: Biodistribution was studied by injecting intravenously into C57B1/6 mice bearing subcutaneously transplanted B16 spleen after 1 hr.; assay type: ADME, organism-based; conditions: in vivo, iv
Mus musculus [5] = assay: Biodistribution was studied by injecting intravenously into C57B1/6 mice bearing subcutaneously transplanted B16 blood after 1 hr.; assay type: ADME, organism-based; conditions: in vivo, iv
Mus musculus [6] = assay: Biodistribution was studied by injecting intravenously into C57B1/6 mice bearing subcutaneously transplanted B16 blood after 24 hr; assay type: ADME, organism-based; conditions: in vivo, iv
Mus musculus [7] = assay: Biodistribution was studied by injecting intravenously into C57B1/6 mice bearing subcutaneously transplanted B16 heart after 6 hr.; assay type: ADME, organism-based; conditions: in vivo, iv
Mus musculus [8] = assay: Biodistribution was studied by injecting intravenously into C57B1/6 mice bearing subcutaneously transplanted B16 muscle after 1 hr.; assay type: ADME, organism-based, Muscle tissue; conditions: in vivo, iv
Mus musculus [9] = assay: Biodistribution was studied by injecting intravenously into C57B1/6 mice bearing subcutaneously transplanted B16 muscle after 24 hr.; assay type: ADME, organism-based, Muscle tissue; conditions: in vivo, iv
Mus musculus [10] = assay: Biodistribution was studied by injecting intravenously into C57B1/6 mice bearing subcutaneously transplanted B16 muscle after 6 hr.; assay type: ADME, organism-based, Muscle tissue; conditions: in vivo, iv
Mus musculus [11] = assay: Biodistribution was studied by injecting intravenously into C57B1/6 mice bearing subcutaneously transplanted B16 spleen after 24 hr.; assay type: ADME, organism-based; conditions: in vivo, iv
Mus musculus [12] = assay: Biodistribution was studied by injecting intravenously into C57B1/6 mice bearing subcutaneously transplanted B16 […] after 6 hr.; assay type: ADME, organism-based; conditions: in vivo, iv
Mus musculus [13] = assay: Biodistribution was studied by injecting intravenously into C57B1/6 mice bearing subcutaneously transplanted B16 kidney after 1 hr.; assay type: ADME, organism-based; conditions: in vivo, iv
Mus musculus [14] = assay: Biodistribution was studied by injecting intravenously into C57B1/6 mice bearing subcutaneously transplanted B16 kidney after 24 hr.; assay type: ADME, organism-based; conditions: in vivo, iv
Mus musculus [15] = assay: Biodistribution was studied by injecting intravenously into C57B1/6 mice bearing subcutaneously transplanted B16 kidney after 6 hr.; assay type: ADME, organism-based; conditions: in vivo, iv
Mus musculus [16] = assay: Biodistribution was studied by injecting intravenously into C57B1/6 mice bearing subcutaneously transplanted B16 liver after 1 hr.; assay type: ADME, organism-based; conditions: in vivo, iv
Mus musculus [17] = assay: Biodistribution was studied by injecting intravenously into C57B1/6 mice bearing subcutaneously transplanted B16 liver after 24 hr.; assay type: ADME, organism-based; conditions: in vivo, iv
Mus musculus [18] = assay: Biodistribution was studied by injecting intravenously into C57B1/6 mice bearing subcutaneously transplanted B16 liver after 6 hr.; assay type: ADME, organism-based; conditions: in vivo, iv
Mus musculus [19] = assay: Biodistribution was studied by injecting intravenously into C57B1/6 mice bearing subcutaneously transplanted B16 lung after 1 hr.; assay type: ADME, organism-based; conditions: in vivo, iv
Mus musculus [20] = assay: Biodistribution was studied by injecting intravenously into C57B1/6 mice bearing subcutaneously transplanted B16 lung after 24 hr.; assay type: ADME, organism-based; conditions: in vivo, iv
Mus musculus [21] = assay: Biodistribution was studied by injecting intravenously into C57B1/6 mice bearing subcutaneously transplanted B16 lung after 6 hr.; assay type: ADME, organism-based; conditions: in vivo, iv
Mus musculus [22] = assay: Biodistribution was studied by injecting intravenously into C57B1/6 mice bearing subcutaneously transplanted B16 melanoma after 24 hr.; assay type: ADME, organism-based; conditions: in vivo, iv
Mus musculus [23] = assay: Biodistribution was studied by injecting intravenously into C57B1/6 mice bearing subcutaneously transplanted B16 melanoma after 6 hr.; assay type: ADME, organism-based; conditions: in vivo, iv
Mus musculus [24] = assay: Biodistribution was studied by injecting intravenously into C57B1/6 mice bearing subcutaneously transplanted B16 blood after 6 hr.; assay type: ADME, organism-based; conditions: in vivo, iv
Mus musculus [25] = assay: Biodistribution was studied by injecting intravenously into C57B1/6 mice bearing subcutaneously transplanted B16 brain after 1 hr.; assay type: ADME, organism-based; conditions: in vivo, iv
Mus musculus [26] = assay: Biodistribution was studied by injecting intravenously into C57B1/6 mice bearing subcutaneously transplanted B16 brain after 24 hr.; assay type: ADME, organism-based; conditions: in vivo, iv
Mus musculus [27] = assay: Biodistribution was studied by injecting intravenously into C57B1/6 mice bearing subcutaneously transplanted B16 brain after 6 hr.; assay type: ADME, organism-based; conditions: in vivo, iv
Mus musculus [28] = assay: Biodistribution was studied by injecting intravenously into C57B1/6 mice bearing subcutaneously transplanted B16 heart after 1 hr.; assay type: ADME, organism-based; conditions: in vivo, iv
Mus musculus [29] = assay: Biodistribution was studied by injecting intravenously into C57B1/6 mice bearing subcutaneously transplanted B16 heart after 24 hr.; assay type: ADME, organism-based; conditions: in vivo, iv

ID/g (Mus musculus [1]) | ID (Mus musculus [2]) | logD [3] | ID/g (Mus musculus [4]) | ID/g (Mus musculus [5]) | ID/g (Mus musculus [7]) | ID/g (Mus musculus [8]) | ID/g (Mus musculus [10]) | ID/g (Mus musculus [12]) | ID/g (Mus musculus [13]) | ID/g (Mus musculus [15]) | ID/g (Mus musculus [16]) | ID/g (Mus musculus [18]) | ID/g (Mus musculus [19]) | ID/g (Mus musculus [21]) | ID/g (Mus musculus [23]) | ID/g (Mus musculus [24]) | ID/g (Mus musculus [25]) | ID/g (Mus musculus [27]) | ID/g (Mus musculus [28]) | Compound | further results
16.61% | 34% | 1.81 | 5.06% | 2.32% | 0.94% | 0.94% | 0.43% | 1.84% | 4.53% | 2.08% | 11.32% | 9.61% | 3.16% | 2.07% | 16.48% | 1.86% | 0.64% | 0.15% | 1.91% | CCN(CC)CCNC(=O)c1cc(Br)c(N)c(I)c1OC | ID/g (Mus musculus [6]): 0.19%; ID/g (Mus musculus [9]): 0.01%; ID/g (Mus musculus [11]): 0.38%; ID/g (Mus musculus [14]): 0.46%; ID/g (Mus musculus [17]): 4.54%; ID/g (Mus musculus [20]): 0.26%; ID/g (Mus musculus [22]): 8.02%; ID/g (Mus musculus [26]): 0.02%; ID/g (Mus musculus [29]): 0.13%
4.66% | – | 1.62 | 2% | 1.93% | 0.45% | 0.61% | 0.28% | 1.57% | 6.89% | 3.95% | 4.92% | 3.43% | 3.12% | 1.06% | 6.92% | 0.85% | 0.18% | 0.08% | 1.17% | CCN(CC)CCNC(=O)c1cc(I)c(N)cc1OC | –
8.06% | – | 1.16 | 1.26% | 0.9% | 0.13% | 0.38% | 0.08% | 0.31% | 1.81% | 0.17% | 1.23% | 0.23% | 1.41% | 0.41% | 2.32% | 0.33% | 0.15% | 0.02% | 0.63% | CCN(CC)CCNC(=O)c1cc(OC)ccc1I | –
7.73% | 71% | 1.26 | 2.5% | 0.46% | 0.09% | 0.19% | 0.04% | 0.15% | 1.71% | 0.41% | 0.88% | 0.26% | 1.15% | 0.19% | 6.8% | 0.14% | 0.5% | 0.04% | 0.46% | CCN(CC)CCNC(=O)c1cc(I)ccc1OC | –
